ABHD4 inh = ABHD4 (mouse) inhibition, primary FP screen. Q8VD66. purified mABHD4, FP-Rh probe fluorescence polarization. inhibition, % at 8.92 µM. 370,000 tested, 0.54% active;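 active = inhibition exceeding the mean over every tested compound plus 3 SD, cut at about 30% in these data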
Target sequence (Q8VD66 whole entry, looked up): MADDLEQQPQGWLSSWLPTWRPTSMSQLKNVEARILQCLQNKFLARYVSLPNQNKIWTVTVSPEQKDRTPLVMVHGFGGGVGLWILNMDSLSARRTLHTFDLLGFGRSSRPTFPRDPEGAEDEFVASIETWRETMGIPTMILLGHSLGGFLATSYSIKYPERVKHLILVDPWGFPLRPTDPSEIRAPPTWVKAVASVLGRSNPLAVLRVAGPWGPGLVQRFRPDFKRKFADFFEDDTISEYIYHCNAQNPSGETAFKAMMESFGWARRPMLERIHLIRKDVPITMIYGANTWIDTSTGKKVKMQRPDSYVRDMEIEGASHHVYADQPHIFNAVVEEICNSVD
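Test system: mABHD4 protein; Read-out basis: % inhibition; Incubation: 45 min + 60 min at 25 °C; Repeats: single replicate; Technique: fluorescence polarization with parallel and perpendicular emission, 525/598 nm; Compound: 8.92 µM, single dose; Benchmarks: full inhibition S159A mutant plus DMSO, zero as sample-well median.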
HTRA1 inhibitor = inhibitors of human serine peptidase HTRA1. Q92743. recombinant HTRA1, FP-rhodamine activity-based probe, fluorescence polarization. inhibition, % at 5.96 µM. 340,000 tested, 0.5% active. AID 504803; in the data active = inhibition above about 36%
PAFAH2 inh = PAFAH2 (human) inhibition; recombinant PAFAH2, FP-rhodamine activity probe, fluorescence polarization; Q99487; inhibition, % at 3.39 µM; 340,000 tested, 0.99% active;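 active = inhibition above the mean over all tested compounds plus 3 SD, cut at about 30% in these data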;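 note: inhibitors block probe labeling of enzyme so polarization drops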
pPAFAH inh = pPAFAH (human) enzyme inhibition; recombinant pPAFAH, FP-rhodamine probe fluorescence polarization; 330,000 tested, 1.5% active; inhibition, % at 3.39 µM;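 active = inhibition above the mean inhibition across the screen plus 3 SD, cut at about 25% in these data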;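 note: inhibitors block binding of the rhodamine activity-based probe so polarization drops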
PAFAH1B3 inh = PAFAH1B3 (human) inhibition; recombinant PAFAH1B3, FP-rhodamine probe, fluorescence polarization; inhibition, % at 3.39 µM; 340,000 tested, 0.28% active;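 active = inhibition above the screen-wide average of all tested compounds plus 3 SD, cut at about 25% in these data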
PAFAH1B2 inh = PAFAH1B2 (human) inhibition; P68402; recombinant PAFAH1B2, FP-rhodamine activity probe, fluorescence polarization; inhibition, % at 3.39 µM; 340,000 tested, 1.2% active; AID 492953;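 active = inhibition above the mean of all tested compounds plus 3 SD, cut at about 24% in these data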
PAFAH1B3 conf FP = confirmation of human PAFAH1B3 inhibitors; recombinant PAFAH1B3, FP-Rh activity-based probe, fluorescence polarization; 390 tested, 30% active; inhibition, % at 3.39 µM; shares compounds with PAFAH1B3 inh;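 active = average inhibition over triplicate runs above the hit cutoff set in the earlier primary screen, cut at about 25% in these data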
A number is an active result; . = inactive; / = not tested or not shown. Only some compounds are listed: those with a hit (about 2.8% of all), similar ones and a draw of the others.

SMILES	ABHD4 inh	HTRA1 inhibitor	PAFAH2 inh	pPAFAH inh	PAFAH1B3 inh	PAFAH1B2 inh	PAFAH1B3 conf FP
O=C(c1ccco1)N(c1ccccn1)c1ccccn1	.	.	.	.	.	.	/
COc1cc(OC)c(C(=O)Nc2ccc(S(=O)(=O)N3CCCCC3)cc2)cc1OC	.	.	.	.	30	.	.
COc1ccc(/C=N/N=C2/NC(=O)C(CC(=O)O)S2)cc1OCc1ccccc1Cl (stereo unspecified)	.	.	.	.	.	.	/
COc1ccccc1-c1nnc2n1N=C(c1ccc(O)c(O)c1)CS2	/	43	.	.	30	.	.
Cc1ccc(C2=NOC(=O)/C2=C\C=C\c2ccccc2)cc1	.	.	.	/	36	.	29
O=C1NC(=O)c2cc(Br)cc3cccc1c23	.	.	.	.	46	.	53
COc1ccc(S(=O)(=O)N2CCN(CCOc3ccc(Br)cc3)CC2)cc1OC	.	.	.	.	.	.	/
O=C1C[C@@H](c2ccccc2)N=C2N(CC3CC3)C/C(=C/c3ccccc3)N12	.	/	/	/	/	/	/
COc1ccc(S(=O)(=O)N2CCN(C(=O)c3cccc(S(=O)(=O)N4CCCC4)c3)CC2)cc1	.	.	/	/	/	/	/
C=CCOc1ccc(Br)cc1/C=C1/SC(=Nc2ccc(C(=O)O)cc2)NC1=O	.	.	.	/	31	.	.
CN(C)/C=C1/Sc2ccccc2C1=O	.	.	.	.	.	.	/
COC(=O)c1sccc1NC(=O)CC1C(=O)NCCN1C(=O)Nc1ccccc1 (stereo unspecified)	.	.	.	.	.	.	/
CCCCn1c(NC(=O)c2ccc(Br)o2)c(S(=O)(=O)c2ccccc2)c2nc3ccccc3nc21	.	.	.	.	50	.	.
CC(Oc1ccc(Br)cc1)c1nc2c3ccccc3nc(=S)n2[nH]1 (stereo unspecified)	.	.	.	.	.	.	/
Cc1ccnc(N2C(=O)c3cccc4c([N+](=O)[O-])ccc(c34)C2=O)c1	.	.	.	.	31	.	41
CC(C)C[C@H]1COc2cc(Br)ccc2S(=O)(=O)N1Cc1cn(Cc2ccc(Br)cc2)nn1	.	/	/	/	/	/	/
Cc1cc2cc(CNC(=O)Nc3ccccc3)ccc2n1C	.	.	.	.	30	.	.
O=C(COC(=O)c1ccc(O)cc1)NC(=O)NCc1ccccc1	.	.	.	.	.	.	/
Cc1nnc(N2C(=O)c3cccc4c([N+](=O)[O-])ccc(c34)C2=O)s1	.	.	.	.	29	.	.
COc1ccc2nc(NNC(=O)c3cc(=O)c4ccccc4o3)sc2c1	.	.	.	.	29	.	.
CC(=O)c1ccc(NC2=C(N3CCOCC3)C(=O)c3ccccc3C2=O)cc1	.	.	.	.	31	.	.
COc1ccc(S(=O)(=O)Nc2cc(SCC(=O)O)c(O)c3ccccc23)cc1	49	.	.	.	44	.	.
O=C(Nc1ccc(F)c(Cl)c1)Nc1csc2ccccc12	.	.	.	.	30	.	.
CC(C)CN1C(=O)[C@]2(CC(=O)N(C)C2c2ccccc2)c2cc(-n3cc(CN(C)C)nn3)ccc21 (stereo partly specified)	.	/	/	/	/	/	/
O=c1cc(-c2ccccc2)nc(SCc2ccccc2)[nH]1	.	.	.	.	.	.	/
SMILES	ABHD4 inh	HTRA1 inhibitor	PAFAH2 inh	pPAFAH inh	PAFAH1B3 inh	PAFAH1B2 inh	PAFAH1B3 conf FP
Cc1cnc(C=NNC(N)=S)c2cccc(N)c12	.	.	.	/	34	.	51
CCCCC#Cc1ccc(C(=O)NNC(=O)Nc2ccccc2)o1	.	.	.	.	.	.	/
Nc1nonc1N/N=C/c1c(O)ccc2ccccc12	.	.	.	.	31	.	.
O=C(N/N=C/c1cc(Br)ccc1OC(=O)c1ccc(Br)cc1)c1ccncc1	.	.	.	.	26	.	.
O=[N+]([O-])c1cc(Br)c(Nc2ccccc2)c([N+](=O)[O-])c1	.	.	.	.	36	.	29
Cc1nn2c3c(cnc2c1-c1ccccc1)C(=O)CCC3	.	.	.	.	.	.	/
CC(C)CNC(=O)C1Nc2ccccc2C2C=CCC12 (stereo unspecified)	.	.	.	.	.	.	/
CCOC(=O)c1sc(NC(=O)Nc2ccccc2)cc1C	.	.	.	.	27	.	.
O=C(NC1=C(Nc2ccc(F)cc2)C(=O)c2ccccc2C1=O)c1ccc(Cl)cc1	.	.	.	.	26	.	.
